Laboratory results as given in ChEMBL document CHEMBL1124468, “N-(fluoroethyl)(imidazolylphenyl)formamidines. The issue of the active species of mifentidine” (J Med Chem, 1989).

Legend:
[1] = Dissociation constant for imidazole ring; assay type: physicochemical
In short: (§1)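 Macroscopic ionization constants (pKa) by potentiometric titration of compound dissolved in previously boiled distilled water with 2 mL methanol; titrated with 0.1 N KOH in 0.1-equivalent additions, pH read at equilibrium after each addition.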

[2] = Percent of monocationic species at a pH of 6.5 was determined
In short: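 Monocationic percentage at pH 6.5 computed with the Henderson-Hasselbach equation from pKa values measured by potentiometric titration with 0.1 N KOH in water containing a little methanol.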

[3] = molecular target: Histamine H2 receptor (Cavia porcellus) (UniProt P47747); assay: Antagonist activity against histamine H2 receptor was evaluated in guinea pig atria; value ranges from (3.8-119)x10E-9; assay type: functional
Chain of Histamine H2 receptor (Cavia porcellus) (P47747 whole entry): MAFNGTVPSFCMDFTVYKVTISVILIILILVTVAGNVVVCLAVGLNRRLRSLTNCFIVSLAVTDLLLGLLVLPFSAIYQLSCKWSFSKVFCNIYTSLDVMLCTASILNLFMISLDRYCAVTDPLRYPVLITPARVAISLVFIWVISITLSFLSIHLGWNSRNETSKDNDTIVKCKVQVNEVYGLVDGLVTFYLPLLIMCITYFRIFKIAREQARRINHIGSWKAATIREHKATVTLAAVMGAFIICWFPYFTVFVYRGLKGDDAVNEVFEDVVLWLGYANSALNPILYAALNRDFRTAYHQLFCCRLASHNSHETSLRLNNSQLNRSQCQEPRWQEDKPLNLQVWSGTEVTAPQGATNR
In short: (§2)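 Spontaneously beating atria from male Dunkin-Hartley guinea pigs (400–500 g) in oxygenated (O2/CO2 95:5) McEwen's solution, pH 6.5, 32 °C; rate recorded by instantaneous rate meter. Cumulative histamine up to maximal chronotropic response; antagonist equilibrated 60 min. K_B = [B]/(DR − 1), DR being histamine dose ratios at half-maximal response with and without several antagonist concentrations; multiple-regression evaluation.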

[4] = Dissociation constant for formamidine ring; assay type: physicochemical; in short: as §1
[5] = molecular target: Histamine H2 receptor (Cavia porcellus) (UniProt P47747); assay: Antagonist activity against histamine H2 receptor was evaluated in guinea pig atria; value ranges from (40.2-93.3) x10E-9; assay type: functional; in short: as §2
[6] = Dissociation constant for imidazole ring; ND means not determined because of product insolubility; assay type: physicochemical; in short: as §1
[7] = molecular target: Histamine H2 receptor (Cavia porcellus) (UniProt P47747); assay: Antagonist activity against histamine H2 receptor was evaluated in guinea pig atria; value ranges from (3.6-16.1)x10E-9; assay type: functional; in short: as §2

Row | Compound | pKa [1] | Monocation species [2] [%] | Kb [3] [µM] | pKa [4] | Kb [5] [µM] | pKa [6] | Kb [7] [µM]
1 | FC(F)C/N=C/Nc1ccc(-c2c[nH]cn2)cc1 | 4.54 | 54.64 | 0.021 | 6.6 |  |  | 
2 | FCC/N=C/Nc1ccc(-c2c[nH]cn2)cc1 | 5.55 | 87.56 |  | 8.12 | 0.061 |  | 
3 | CC/N=C/Nc1ccc(-c2c[nH]cn2)cc1 | 5.57 | 88.78 |  | 8.65 |  |  | 
4 | N#C/N=C/Nc1ccc(-c2c[nH]cn2)cc1 |  |  |  | < 1 |  | Insoluble | 
5 | FC(F)(F)C/N=C/Nc1ccc(-c2c[nH]cn2)cc1 | 4.45 | 29.5 |  | 6.14 |  |  | 0.0076
